Data reported in ChEMBL document CHEMBL3804796, “Discovery of Novel 3,3-Disubstituted Piperidines as Orally Bioavailable, Potent, and Efficacious HDM2-p53 Inhibitors” (ACS Med Chem Lett, 2016).
pIC50: −log10 of the molar value. ≈ marks a conversion by molar mass, not a printed value. Calls of active or inactive are those of the source. The calls are words filed in the database; no cut-off is given here.

Experiments:
WM-115 = assay: Antiproliferative activity against human WM115 cells expressing wild type p53 after 72 hrs by CellTitre-Glo assay; assay type: functional, cell-based
How it was run: (§1)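 Cell lines exposed to compound for 72 h; viability read by CellTiter-Glo and IC50 derived. p53 coding-region mutation status of each line established by direct sequencing.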

A2780 [1] = assay: Antiproliferative activity against human A2780 cells expressing wild type p53 after 72 hrs by CellTitre-Glo assay; assay type: functional, cell-based; how it was run: as §1
[2] = Solubility of compound in pH 7.4 phosphate buffer; assay type: physicochemical
Mus musculus = assay: Toxicity in nude mouse xenografted with human SJSA1 cells assessed as body weight loss at 50 to 200 mg/kg, po qd administered with cycle of 3 days on, 4 days off for 30 days; assay type: organism-based, SJSA-1; conditions: in vivo
How it was run: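 Nude mice bearing SJSA-1 osteosarcoma xenografts, n = 5 per group. Dosing was oral in 20% HPBCD, either continuous daily at 100 and 200 mpk or intermittent (daily for 3 days on, 4 days off). Body weight was compared against a vehicle-control group.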

MCF7 = assay: Antiproliferative activity against human MCF7 cells expressing wild type p53 after 72 hrs by CellTitre-Glo assay; assay type: functional, cell-based; how it was run: as §1
LNCaP = assay: Antiproliferative activity against human LNCAP cells expressing wild type p53 after 72 hrs by CellTitre-Glo assay; assay type: functional, cell-based; how it was run: as §1
[3] = Clearance in monkey at 1 mg/kg, iv; assay type: ADME, organism-based, Macaca mulatta; conditions: rhesus monkey, in vivo
[4] = Antitumor activity against human SJSA1 cells xenografted in nude mouse assessed as tumor growth inhibition at 100 mg/kg, po qd administered with cycle of 3 days on, 4 days off for 30 days relative to control; assay type: functional; conditions: SJSA-1, po, read-out: TGI
How it was run: (§2)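 Nude mice bearing SJSA-1 osteosarcoma xenografts, n = 5 per group. Oral dosing in 20% HPBCD, given either intermittently (daily, 3 days on/4 days off) or continuously daily. Body weight was monitored against a vehicle control group.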

LOX IMVI = assay: Antiproliferative activity against human LOXIMVI cells expressing wild type p53 after 72 hrs by CellTitre-Glo assay; assay type: functional, cell-based; how it was run: as §1
MOLM-13 = assay: Antiproliferative activity against human MOLM13 cells expressing wild type p53 after 72 hrs by CellTitre-Glo assay; assay type: functional, cell-based; how it was run: as §1
A549 [5] = assay: Antitumor activity against human A549 cells xenografted in nude mouse assessed as tumor growth inhibition at 100 mg/kg, po qd administered with cycle of 3 days on, 4 days off for 30 days relative to control; assay type: functional; conditions: read-out: TGI
How it was run: (§3)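 Mice bearing A549 NSCLC xenografts. The test agent was given orally, either daily or intermittently (daily for 3 days, then 4 days off). Paclitaxel was given at 20 mg/kg ip weekly, alone or in combination. Read-out was tumor growth inhibition.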

Cytochrome P450 2C8 = Cytochrome P450 2C8 (Homo sapiens, UniProt P10632); assay: Inhibition of CYP2C8 (unknown origin); assay type: ADME
Sequence of Cytochrome P450 2C8 (P10632 whole entry): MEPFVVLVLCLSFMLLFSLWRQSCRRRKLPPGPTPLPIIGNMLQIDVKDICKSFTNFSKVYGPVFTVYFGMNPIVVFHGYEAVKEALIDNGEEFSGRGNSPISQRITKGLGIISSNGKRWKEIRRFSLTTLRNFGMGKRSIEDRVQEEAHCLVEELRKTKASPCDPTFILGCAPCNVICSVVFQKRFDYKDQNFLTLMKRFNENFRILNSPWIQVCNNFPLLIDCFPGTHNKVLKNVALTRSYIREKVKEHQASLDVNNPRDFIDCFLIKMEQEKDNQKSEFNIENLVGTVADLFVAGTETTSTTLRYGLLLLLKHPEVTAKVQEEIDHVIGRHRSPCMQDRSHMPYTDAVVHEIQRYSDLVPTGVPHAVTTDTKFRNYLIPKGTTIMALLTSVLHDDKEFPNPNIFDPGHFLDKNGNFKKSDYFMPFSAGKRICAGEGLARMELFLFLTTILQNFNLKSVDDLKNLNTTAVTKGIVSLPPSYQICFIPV

[6] = Antitumor activity against human SJSA1 cells xenografted in nude mouse assessed as tumor growth inhibition at 200 mg/kg, po qd administered with cycle of 3 days on, 4 days off for 30 days relative to control; assay type: functional; conditions: SJSA-1, po, read-out: TGI; how it was run: as §2
[7] = Fraction unbound in monkey plasma; assay type: ADME, cell-free, Macaca mulatta; conditions: rhesus monkey
[8] = Antitumor activity against human SJSA1 cells xenografted in nude mouse assessed as tumor growth inhibition at 200 mg/kg, po qd continuously for 30 days relative to control; assay type: functional; conditions: SJSA-1, po, 720 h, read-out: TGI; how it was run: as §2
NCI-H292 = assay: Antiproliferative activity against human NCI-H292 cells expressing wild type p53 after 72 hrs by CellTitre-Glo assay; assay type: functional, cell-based; how it was run: as §1
[9] = Antiproliferative activity against p53 null human H1299 cells after 72 hrs by CellTitre-Glo assay; assay type: functional, cell-based; conditions: NCI-H1299, 72 h
How it was run: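 Cancer cell lines of known p53 coding-region status (checked by direct sequencing) were exposed to the compound for 72 h. Viability was read with CellTiter-Glo, and the IC50 was taken from these readings.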

CMLT1 = assay: Antiproliferative activity against human CMLT1 cells expressing wild type p53 after 72 hrs by CellTitre-Glo assay; assay type: functional, cell-based; how it was run: as §1
[10] = Clearance in dog at 1 mg/kg, iv; assay type: ADME, organism-based, Canis lupus familiaris; conditions: in vivo
SJSA-1 = assay: Selectivity ratio of IC50 for human SK-UT-1 cells harboring mutant p53 to IC50 for human SJSA1 cells expressing wild type p53; assay type: functional
How it was run: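 Ratio of two IC50s, each from a 72 h CellTiter-Glo viability assay. p53 coding-region status was confirmed by direct sequencing. The ratio is p53-mutant (SK-UT-1) or p53-null (H1299) IC50 divided by wild-type p53 (SJSA-1 or HCT116) IC50.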

DOHH-2 = assay: Antiproliferative activity against human DOHH2 cells expressing wild type p53 after 72 hrs by CellTitre-Glo assay; assay type: functional, cell-based; how it was run: as §1
A498 = assay: Antiproliferative activity against human A498 cells expressing wild type p53 after 72 hrs by CellTitre-Glo assay; assay type: functional, cell-based; how it was run: as §1
ACHN = assay: Antiproliferative activity against human ACHN cells expressing wild type p53 after 72 hrs by CellTitre-Glo assay; assay type: functional, cell-based; how it was run: as §1
[11] = Intrinsic clearance in human liver microsomes; assay type: ADME; conditions: read-out: CLH
MES-SA = assay: Antiproliferative activity against human MES-SA cells expressing wild type p53 after 72 hrs by CellTitre-Glo assay; assay type: functional, cell-based; how it was run: as §1
CESS = assay: Antiproliferative activity against human CESS cells expressing wild type p53 after 72 hrs by CellTitre-Glo assay; assay type: functional, cell-based; how it was run: as §1
NALM-6 = assay: Antiproliferative activity against human NALM6 cells expressing wild type p53 after 72 hrs by CellTitre-Glo assay; assay type: functional, cell-based; how it was run: as §1
[12] = Fraction unbound in dog plasma; assay type: ADME, cell-free, Canis lupus familiaris
A2780 [13] = assay: Antitumor activity against human A2780 cells xenografted in nude mouse harboring wild type p53 assessed as tumor growth inhibition at 50 mg/kg, po bid continuously for 15 days relative to control; assay type: functional; conditions: 360 h, read-out: TGI
How it was run: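 Wild-type p53 mice bearing A2780 ovarian xenografts. The test agent was given at 50 mg/kg orally twice daily, continuously. Docetaxel was given at 40 mg/kg ip weekly, twice in total. Each was given alone and in combination. Read-out was tumor growth inhibition.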

[14] = Fraction unbound in human plasma; assay type: ADME, cell-free
BC1 = assay: Antiproliferative activity against human BC1 cells expressing wild type p53 after 72 hrs by CellTitre-Glo assay; assay type: functional, cell-based; how it was run: as §1
Daudi = assay: Antiproliferative activity against human Daudi cells expressing wild type p53 after 72 hrs by CellTitre-Glo assay; assay type: functional, cell-based; how it was run: as §1
A549 [15] = assay: Antitumor activity against human A549 cells xenografted in nude mouse assessed as tumor growth inhibition at 200 mg/kg, po qd continuously for 30 days relative to control; assay type: functional; conditions: 720 h, read-out: TGI; how it was run: as §3
Cytochrome P450 2C9 = Cytochrome P450 2C9 (Homo sapiens, UniProt P11712); assay: Inhibition of CYP2C9 (unknown origin); assay type: ADME
Sequence of Cytochrome P450 2C9 (P11712 whole entry): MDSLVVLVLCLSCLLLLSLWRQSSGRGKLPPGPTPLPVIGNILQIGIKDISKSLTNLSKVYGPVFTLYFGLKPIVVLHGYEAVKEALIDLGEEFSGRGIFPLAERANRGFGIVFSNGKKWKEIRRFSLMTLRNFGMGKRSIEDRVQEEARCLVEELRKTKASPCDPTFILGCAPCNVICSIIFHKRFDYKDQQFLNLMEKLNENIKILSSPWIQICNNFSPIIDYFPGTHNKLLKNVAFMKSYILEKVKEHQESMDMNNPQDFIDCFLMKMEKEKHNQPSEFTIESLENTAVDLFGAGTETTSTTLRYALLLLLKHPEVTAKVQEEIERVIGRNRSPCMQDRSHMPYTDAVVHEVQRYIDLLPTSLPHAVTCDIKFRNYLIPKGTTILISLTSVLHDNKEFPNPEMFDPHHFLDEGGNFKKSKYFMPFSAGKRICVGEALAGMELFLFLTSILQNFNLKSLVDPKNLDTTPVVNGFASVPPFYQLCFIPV

Cytochrome P450 3A4 = Cytochrome P450 3A4 (Homo sapiens, UniProt P08684); assay: Inhibition of CYP3A4 (unknown origin); assay type: ADME
Sequence of Cytochrome P450 3A4 (P08684 whole entry): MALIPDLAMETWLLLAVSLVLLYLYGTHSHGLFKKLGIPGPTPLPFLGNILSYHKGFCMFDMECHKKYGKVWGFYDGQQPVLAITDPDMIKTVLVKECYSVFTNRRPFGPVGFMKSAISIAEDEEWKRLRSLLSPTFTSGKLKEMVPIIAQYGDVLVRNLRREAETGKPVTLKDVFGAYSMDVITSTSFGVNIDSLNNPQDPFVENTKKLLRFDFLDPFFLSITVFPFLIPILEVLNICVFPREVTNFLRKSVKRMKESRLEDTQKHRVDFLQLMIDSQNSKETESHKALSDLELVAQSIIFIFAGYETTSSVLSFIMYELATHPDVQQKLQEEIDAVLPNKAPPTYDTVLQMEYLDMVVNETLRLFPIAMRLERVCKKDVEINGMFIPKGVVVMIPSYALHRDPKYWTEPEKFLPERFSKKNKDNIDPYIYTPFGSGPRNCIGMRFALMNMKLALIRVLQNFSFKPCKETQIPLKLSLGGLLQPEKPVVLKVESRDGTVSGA

MOLT-4 = assay: Antiproliferative activity against human MOLT4 cells expressing wild type p53 after 72 hrs by CellTitre-Glo assay; assay type: functional, cell-based; how it was run: as §1
NCI-H460 = assay: Antiproliferative activity against human NCI-H460 cells expressing wild type p53 after 72 hrs by CellTitre-Glo assay; assay type: functional, cell-based; how it was run: as §1

CCC[C@H]1N(C(=O)c2cnccc2C(F)(F)F)CCC[C@@]1(Oc1csc(C(F)(F)F)c1)C(=O)N1CCN(c2ccccc2OCCCC(=O)O)CC1
Activity (WM-115): Active
Activity (A2780 [1]): Active
solubility [2]: 100 µM (≈ 75.7 µg/mL)
Activity (Mus musculus): Non-toxic
Activity (MCF7): Active
Activity (LNCaP): Active
clearance [3]: 23 mL/min/kg
inhibition in vivo at 100 mg/kg [4]: 31%
Activity (LOX IMVI): Active
Activity (MOLM-13): Active
inhibition in vivo at 100 mg/kg (A549 [5]): 27%
pIC50 (Cytochrome P450 2C8): < 4.30
inhibition in vivo at 200 mg/kg [6]: 49%
fraction unbound [7]: 0.05
inhibition in vivo at 200 mg/kg [8]: 60%
Activity (NCI-H292): Active
pIC50 [9]: < 4.30
Activity (CMLT1): Active
clearance [10]: 4.1 mL/min/kg
Ratio IC50 (SJSA-1): >500
Activity (DOHH-2): Active
Activity (A498): Active
Activity (ACHN): Active
CLint scaled [11]: 3 mL/min/kg
Activity (MES-SA): Active
Activity (CESS): Active
Activity (NALM-6): Active
fraction unbound [12]: 0.02
inhibition in vivo at 50 mg/kg (A2780 [13]): 41%
fraction unbound [14]: 0.04
Activity (BC1): Active
Activity (Daudi): Active
inhibition in vivo at 200 mg/kg (A549 [15]): 75%
pIC50 (Cytochrome P450 2C9): < 4.30
pIC50 (Cytochrome P450 3A4): < 4.30
Activity (MOLT-4): Active
Activity (NCI-H460): Active
